According to ChEMBL document CHEMBL3585270, “Discovery of oxime-bearing naphthalene derivatives as a novel structural type of Nrf2 activators” (Bioorg Med Chem, 2015):
pIC50: −log10 of the molar value. Calls of active or inactive are those of the source. The calls are words filed in the database; no cut-off is given here.

Experiments:
[1] = tested on: NCI-H226; assay: Cytotoxicity against human NCI-H226 cells assessed as reduction in cell viability by MTT assay; format: cell-based
In short: (§1)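 Cells cultured in MEM or RPMI1640 with 10% FBS, 37 °C, 5% CO₂. After compound exposure, 5 µg/ml MTT in MEM for 2 h at 37 °C, then solubilized overnight at 37 °C (40% DMF, 20% SDS); absorbance at 570 nm. IC50 taken from linear portion of curve as concentration cutting absorbance 50% versus control.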

[2] = tested on: Jurkat; assay: Cytotoxicity against human Jurkat cells assessed as reduction in cell viability by MTT assay; format: cell-based; in short: as §1
[3] = biological target: T1, Nuclear factor erythroid 2-related factor 2 (Homo sapiens) (UniProt Q16236); assay: Activation of Nrf2 in human NPC-TW01 or HONE1 cells expressing ARE-luciferase at 20 uM incubated for 16 hrs by luciferase reporter gene assay relative to untreated control; format: cell-based
T1 sequence (whole entry): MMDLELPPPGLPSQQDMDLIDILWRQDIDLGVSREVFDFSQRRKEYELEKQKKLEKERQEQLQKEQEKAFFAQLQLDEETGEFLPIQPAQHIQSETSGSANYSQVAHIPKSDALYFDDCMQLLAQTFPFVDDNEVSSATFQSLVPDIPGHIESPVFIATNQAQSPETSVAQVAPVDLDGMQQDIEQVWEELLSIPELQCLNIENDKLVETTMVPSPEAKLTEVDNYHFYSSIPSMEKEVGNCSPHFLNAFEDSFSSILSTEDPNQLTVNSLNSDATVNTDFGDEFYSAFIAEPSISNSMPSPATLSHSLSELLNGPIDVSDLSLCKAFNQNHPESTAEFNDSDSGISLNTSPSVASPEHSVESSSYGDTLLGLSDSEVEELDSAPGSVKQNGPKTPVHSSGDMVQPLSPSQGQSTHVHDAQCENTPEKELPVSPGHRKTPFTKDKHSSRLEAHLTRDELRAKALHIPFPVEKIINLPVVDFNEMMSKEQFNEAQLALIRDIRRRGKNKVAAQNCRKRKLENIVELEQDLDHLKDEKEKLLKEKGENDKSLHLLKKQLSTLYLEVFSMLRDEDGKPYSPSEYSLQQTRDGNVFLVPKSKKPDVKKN

[4] = Cytotoxicity against human NPC-TW01 cells assessed as reduction in cell viability by MTT assay; format: cell-based; in short: as §1
[5] = biological target: T1, Nuclear factor erythroid 2-related factor 2 (Homo sapiens); assay: Activation of Nrf2 in human NPC-TW01 or HONE1 cells expressing ARE-luciferase at 20 uM incubated for 16 hrs in presence of PKC signaling inhibitor staurosporine by luciferase reporter gene assay relative to untreated control; format: cell-based
[6] = tested on: NPC-TW01; assay: Effect on Nrf2 protein expression in human NPC-TW01 cells expressing pGL4-9ARE incubated for 6 and 12 hrs by Western blot method; format: functional, cell-based
In short: (§2)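 TW01-pGL4-9ARE cells treated and harvested at set times; lysed in NP-40 buffer with phosphatase/protease inhibitors, protein by BCA. 40 µg lysate on 10% SDS-PAGE, PVDF transfer, 5% BSA/TBS-Tween block; primary antibodies (p-Nrf2 Ser40, total Nrf2, actin) overnight at 4 °C, HRP secondary 1 h room temperature; imaged by chemiluminescence imager.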

[7] = biological target: T1, Nuclear factor erythroid 2-related factor 2 (Homo sapiens); assay: Induction of Nrf2 Ser40 phosphorylation in human NPC-TW01 cells expressing pGL4-9ARE incubated for 6 and 12 hrs by Western blot method; format: cell-based; in short: as §2
[8] = tested on: NPC-TW01; assay: Inhibition of H2O2-induced intracellular oxidative stress in human NPC-TW01 cells expressing pGL4-9ARE at 20 uM pre-treated for 6 hrs before H2O2 challenge for 16 hrs by DCFH-DA dye based flow cytometry; format: functional, cell-based
In short: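 TW01-pGL4-9ARE cells, 1 × 10⁵ per well, grown overnight, pre-treated 20 µM for 6 h, then 500 µM H2O2 for 16 h. Stained with 20 µM DCFH-DA 30 min at 37 °C, resuspended in PBS, analysed by flow cytometry; geometric mean fluorescence reported, p < 0.05 versus H2O2 alone.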

SMILES	pIC50 [1]	pIC50 [2]	fold change (FC) [3]	pIC50 [4]	Activity [5]	Activity [6]	Activity [7]	inhibition [8]
O/N=C(\COc1cccc2ccccc12)c1ccc(F)c(F)c1	< 4.30	4.37	0.86	4.43	–	–	–	–
O/N=C(\COc1ccc2ccccc2c1)c1ccc(Cl)cc1	4.46	4.43	1.07	4.59	–	–	–	–
O/N=C(\COc1ccc2ccccc2c1)c1ccc(F)cc1	< 4.30	< 4.30	2.61	< 4.30	inactive	inactive	Active	Active
CC(C)(C)c1cc(O)ccc1O	–	–	1.77	–	–	–	–	–
O/N=C(\COc1ccc2ccccc2c1)c1ccccc1	< 4.30	< 4.30	3.49	< 4.30	inactive	inactive	Active	Active
COc1ccc(/C(COc2ccc3ccccc3c2)=N/O)cc1	< 4.30	4.45	1.65	< 4.30	inactive	inactive	Active	Active
O/N=C(\COc1cccc2ccccc12)c1ccccc1	4.33	< 4.30	1.14	< 4.30	–	–	–	–
O/N=C(\COc1cccc2ccccc12)c1ccc(F)cc1	< 4.30	< 4.30	1.09	< 4.30	–	–	–	–
O/N=C(\COc1cccc2ccccc12)c1ccc(-c2ccccc2)cc1	< 4.30	< 4.30	1.19	< 4.30	–	–	–	–
COc1ccc(OC)c(/C(COc2cccc3ccccc23)=N/O)c1	4.38	< 4.30	0.93	4.49	–	–	–	–
C/C(COc1ccc2ccccc2c1)=N\O	< 4.30	< 4.30	2.04	< 4.30	inactive	inactive	Active	Active
O/N=C(\COc1cccc2ccccc12)c1ccc(Cl)cc1	< 4.30	< 4.30	1	< 4.30	–	–	–	–
O/N=C(\COc1cccc2ccccc12)c1ccc(Br)cc1	< 4.30	< 4.30	1.03	< 4.30	–	–	–	–
O/N=C(\COc1ccc2ccccc2c1)c1ccc(-c2ccccc2)cc1	< 4.30	< 4.30	1.18	< 4.30	–	–	–	–
O/N=C(\COc1cccc2ccccc12)c1ccc2ccccc2c1	4.41	< 4.30	1.25	4.44	–	–	–	–
O/N=C(\COc1ccc2ccccc2c1)c1ccc(Br)cc1	4.41	4.33	0.95	4.55	–	–	–	–
COc1ccc(/C(COc2cccc3ccccc23)=N/O)cc1	4.44	4.50	1.1	4.49	–	–	–	–
O/N=C(\COc1ccc2ccccc2c1)c1ccc(F)c(F)c1	4.37	4.35	1.42	4.44	–	–	–	–
O/N=C(\COc1ccc2ccccc2c1)c1ccc(C(F)(F)F)cc1	4.47	4.44	1.05	4.51	–	–	–	–
O/N=C(\COc1ccc2ccccc2c1)c1ccc2ccccc2c1	4.43	4.61	1.36	< 4.30	–	–	–	–
COc1ccc(OC)c(/C(COc2ccc3ccccc3c2)=N/O)c1	5.07	5.00	0.65	4.78	–	–	–	–
O/N=C(\COc1cccc2ccccc12)c1ccc(C(F)(F)F)cc1	< 4.30	< 4.30	1.01	4.33	–	–	–	–
C/C(COc1cccc2ccccc12)=N\O	< 4.30	< 4.30	1.17	< 4.30	–	–	–	–
